Source: ChEMBL document CHEMBL1154008, “Synthesis and in vitro activity of new tetrahydronaphtho[1,2-b]azepine derivatives against Trypanosoma cruzi and Leishmania chagasi parasites” (Bioorg Med Chem Lett, 2009)

Assays:
Trypanosoma cruzi [1] = assay: Antiparasitic activity against Trypanosoma cruzi 320I04 intracellular amastigotes infected in african green monkey Vero cells after 72 hrs; format: functional, organism-based; conditions: 320I04, Vero
Trypanosoma cruzi [2] = assay: Antiparasitic activity against Trypanosoma cruzi 320I04 epimastigotes […] after 72 hrs; format: functional, organism-based
Method in brief: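 Free parasite forms (T. cruzi 320I04 epimastigotes; L. chagasi MHOM/BR/74/PP75 promastigotes) exposed to compounds for 72 h at 27 °C. IC50/IC90 taken as the concentrations giving 50% or 90% growth inhibition. Values are representative of one experiment out of three.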

[3] = Selectivity index, ratio of CC50 for african green monkey Vero cells to IC50 for Trypanosoma cruzi 320I04 epimastigotes; format: functional
Method in brief: (§1)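 SI calculated as Vero CC50 divided by T. cruzi IC50, or THP-1 CC50 divided by L. chagasi IC50. Both values come from 72 h exposures: parasites at 27 °C, mammalian cells at 37 °C with MTT read-out.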

[4] = Cytotoxicity against african green monkey Vero cells after 72 hrs by MTT assay; format: cell-based; conditions: chlorocebus sabaeus
Method in brief: (§2)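 Vero or transformed THP-1 cells exposed to a 3-fold compound dilution series, in triplicate, for 72 h at 37 °C. Toxicity read by MTT reduction. CC50/CC90 taken as the concentrations killing 50% or 90% of cells. Values are representative of one experiment out of three.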

[5] = Selectivity index, ratio of CC50 for human THP1 cells to IC50 for Leishmania chagasi MHOM/BR/74/PP75 promastigotes; format: functional, THP-1; method in brief: as §1
[6] = Selectivity index, ratio of CC50 for african green monkey Vero cells to IC50 for Trypanosoma cruzi 320I04 intracellular amastigotes; format: functional
[7] = Cytotoxicity against human THP1 cells after 72 hrs by MTT assay; format: cell-based; conditions: THP-1 cells; method in brief: as §2
Leishmania chagasi = assay: Antiparasitic activity against Leishmania chagasi MHOM/BR/74/PP75 promastigotes infected in human THP1 cells after 72 hrs; conditions: MHOM/BR/74/PP75, THP-1, 72 h

Row | Compound | IC50 (Trypanosoma cruzi [1]) [µM] | IC90 (Trypanosoma cruzi [1]) [µM] | IC50 (Trypanosoma cruzi [2]) [µM] | IC90 (Trypanosoma cruzi [2]) [µM] | Ratio CC50/IC50 [3] | CC50 at 72 h [4] [µM] | CC90 at 72 h [4] [µM] | Ratio CC50/IC50 [5] | Ratio CC50/IC50 [6] | CC50 at 72 h [7] [µM] | CC90 at 72 h [7] [µM] | IC50 (Leishmania chagasi) [µM] | IC90 (Leishmania chagasi) [µM]
1 | COc1cccc([C@@H]2C[C@H](O)Cc3ccc4ccccc4c3N2)c1 | 24.3 | > 30 | 14 | 48.5 | 7 | 97.6 | > 200 | 10.9 | 4 | 195 | > 300 | 17.9 | 58.7
2 | O=[N+]([O-])c1ccccc1[C@@H]1C[C@@H]2Cc3ccc4ccccc4c3N1O2 | > 100 | > 100 | 1.4 | 29.3 | 28.7 | 40.2 | > 300 | >7.3 | <0.4 | > 300 | > 300 | 40.9 | 209
3 | Cc1cccc([C@@H]2C[C@H](O)Cc3ccc4ccccc4c3N2)c1 | 33.4 | > 30 | 16.5 | 42.7 | 5.3 | 87.4 | > 250 | 2.2 | 2.6 | 89.9 | 116 | 41.4 | 134
4 | O[C@@H]1Cc2ccc3ccccc3c2N[C@H](c2cccc(Br)c2)C1 | > 100 | > 100 | 10.7 | 19.4 | 4.6 | 49.5 | > 250 | 2.3 | 0.5 | 41.7 | > 250 | 18.3 | 55.7
5 | O[C@@H]1Cc2ccc3ccccc3c2N[C@H](c2ccccc2Cl)C1 | 10.6 | > 30 | 0.5 | 11 | 193 | 96.5 | > 250 | 2.2 | 9.1 | 66.1 | > 300 | 30.6 | 64.6
6 | O[C@@H]1Cc2ccc3ccccc3c2N[C@H](c2ccc(F)cc2)C1 | 14.8 | > 30 | 1.1 | 11.6 | 91.4 | 100 | > 250 | 3.9 | 6.8 | 81.9 | > 250 | 21 | 120
7 | O[C@@H]1Cc2ccc3ccccc3c2N[C@H](c2ccc(Cl)cc2Cl)C1 | > 30 | > 30 | 1 | 19.4 | 45.4 | 45.4 | > 200 | 7.2 | <1.5 | 79.4 | 92.7 | 11 | 28.2
8 | O[C@@H]1Cc2ccc3ccccc3c2N[C@H](c2ccc(Cl)cc2)C1 | > 100 | > 100 | 3.2 | 24.8 | 29.7 | 95 | > 250 | 1.4 | <1 | 36.2 | 122 | 25.9 | 52.9
9 | Clc1cccc([C@@H]2C[C@@H]3Cc4ccc5ccccc5c4N2O3)c1 | 13.1 | > 100 | 12.6 | 80.1 | >23.8 | > 300 | > 300 | >9.2 | >22.9 | > 300 | > 300 | 32.7 | > 300
10 | O[C@@H]1Cc2ccc3ccccc3c2N[C@H](c2cccc(Cl)c2)C1 | 23.4 | > 30 | 1.4 | 54.9 | 21.9 | 30.7 | > 200 | 7.2 | 1.3 | 43.2 | 177 | 6 | 67.3
11 | O[C@@H]1Cc2ccc3ccccc3c2N[C@H](c2ccccc2)C1 | 19.3 | > 30 | 5.7 | 35.1 | 18.9 | 108 | > 268 | 2.2 | 5.6 | 102 | > 300 | 46 | 67.1
12 | c1ccc([C@@H]2C[C@@H]3Cc4ccc5ccccc5c4N2O3)cc1 | > 100 | > 100 | 11.5 | > 350 | 6.3 | 72.9 | > 350 | >16.5 | <0.7 | > 350 | > 350 | 21.2 | 175
13 | Brc1ccc([C@@H]2C[C@@H]3Cc4ccc5ccccc5c4N2O3)cc1 | > 100 | > 100 | 11.4 | 176 | 21.9 | > 250 | > 250 | >3.4 |  | > 250 | > 250 | 73.4 | > 250
14 | O[C@@H]1Cc2ccc3ccccc3c2N[C@H](c2ccc(Br)cc2)C1 | 9.9 | 29.7 | 10.2 | 15.9 | 6.5 | 66.1 | > 200 | 4.3 | 6.7 | 79 | > 200 | 18.5 | 37.1
15 | C[C@@H]1[C@H](O)[C@@H](C)/C=C/C=C/C=C/C=C/C=C/C=C/C=C/[C@H](O[C@@H]2O[C@H](C)[C@@H](O)[C@H](N)[C@@H]2O)C[C@@H]2O[C@](O)(C[C@@H](O)C[C@@H](O)[C@H](O)CC[C@@H](O)C[C@@H](O)CC(=O)O[C@H]1C)C[C@H](O)[C@H]2C(=O)O [AMPHOTERICIN B] |  |  |  |  |  |  |  | 17 |  | 0.17 | 0.18 | 0.01 | 0.03
16 | CC1CS(=O)(=O)CCN1/N=C/c1ccc([N+](=O)[O-])o1 (stereo unspecified) [NIFURTIMOX] |  | 11 | 4.8 | 17 |  | 114 | > 300 |  |  |  |  |  | 
